Only some compounds are listed: those with a hit (about 2% of all), similar ones and a draw of the others.
CHRM1 PAM – positive allosteric modulators of human M1 muscarinic receptor; CHO-K1 hM1, Fluo-8 calcium fluorescence, ACh EC20; 0% = ACh EC20, 100% = maximal ACh; activation, % at 3 µM; AID 588819; P11229; actives 0.088% (n = 360,000); in the data active means activation above about 19%, passing the limit was not always enough
Target sequence (P11229 whole entry, looked up): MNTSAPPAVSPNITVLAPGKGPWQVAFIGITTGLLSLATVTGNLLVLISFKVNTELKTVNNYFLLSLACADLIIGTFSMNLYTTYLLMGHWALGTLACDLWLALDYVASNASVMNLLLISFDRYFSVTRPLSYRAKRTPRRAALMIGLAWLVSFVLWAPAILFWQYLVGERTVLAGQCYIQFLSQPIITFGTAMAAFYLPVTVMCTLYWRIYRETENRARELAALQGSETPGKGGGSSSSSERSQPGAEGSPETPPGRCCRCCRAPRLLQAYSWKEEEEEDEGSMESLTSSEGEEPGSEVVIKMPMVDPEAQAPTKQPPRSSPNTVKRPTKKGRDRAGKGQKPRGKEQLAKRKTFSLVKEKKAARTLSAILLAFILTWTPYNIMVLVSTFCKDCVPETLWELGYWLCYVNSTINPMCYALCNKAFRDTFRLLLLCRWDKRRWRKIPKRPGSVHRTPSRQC
CHRM5 agonist – CHRM5 agonism in calcium assay | CHO-K1 hM5 cells, Fluo-8 calcium fluorescence; 0% DMSO wells, 100% maximal acetylcholine response | activation, % at 3 µM | AID 624037 | P08912 | actives 0.19% (n = 360,000);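 active means activation above the run's mean over test compounds plus 3 SD, cut at about 23% in these data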;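 further: signal is peak over basal fluorescence ratio across the kinetic read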
M1 ag – agonists of human M1 muscarinic receptor. P11229. activation, % at 3 µM. actives 0.33% (n = 360,000). CHO-K1 hM1, Fluo-8 calcium fluorescence, agonist mode; 0% DMSO, 100% acetylcholine EC100. AID 588814;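 active means activation above the run's mean compound activation plus 3 SD, cut at about 16% in these data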;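 further: peak over basal fluorescence ratio within a 140 s kinetic read after compound addition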
CHRM1 antagonist – blocks human M1 muscarinic receptor | CHO-K1 hM1, Fluo-8 calcium fluorescence, ACh EC80 antagonist | AID 588852 | actives 1.3% (n = 360,000) | P11229 | inhibition, % at 3 µM;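 active means percent inhibition above its own plate's cutoff, namely the mean of that plate's compound wells plus 3 SD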;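 further: peak over basal fluorescence ratio during 140 s after agonist addition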
CHRM5 PAM – potentiates acetylcholine response at human M5 receptor; P08912; activation, % at 3 µM; actives 0.3% (n = 360,000); CHO-K1 hM5, Fluo-8 calcium, ACh EC20 PAM; 0% = ACh EC20, 100% = ACh EC100;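 active means activation above the run cutoff, the mean activation of all test compounds plus 3 SD, cut at about 18% in these data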
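Assay system – human M5 receptor in CHO-K1 cells · Read-out – % activation, ACh-normalized · Technique – Fluo-8 calcium fluorescence · Dosing – single-point, 3 µM nominal · Incubation – Fluo-8 loading 80 min at 37 °C plus 30 min room temperature · Repeats – singlicate, one well per test compound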
CHRM5 antagonist – blocks acetylcholine activation of human M5 receptor. P08912. CHO-hM5 cells, Fluo-8 calcium fluorescence, ACh EC80. inhibition, % at 3 µM. actives 0.59% (n = 360,000). AID 624040;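 active means inhibition above a per-plate cutoff, the mean of that plate's test compounds plus 3 SD, cut at about 27% in these data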
Each line names hits and unclear results; the compound was inactive in the other large screens; ! = not active in a repeat.

Oc1ccc(Cl)cc1C1=NNC(c2ccc(Cl)cc2)C1 (centres undefined)	none
S=C(NCCC(c1ccccc1)c1ccccc1)Nc1ccc(Cl)cc1	CHRM5 antagonist 33
O=C(NCC(c1cccs1)N1CCOCC1)c1ccccc1NS(=O)(=O)c1ccc(Cl)c([N+](=O)[O-])c1 (centres undefined)	CHRM5 antagonist 43
C[C@H]1CN([C@@H](C)CO)S(=O)(=O)c2ccc(Br)cc2O[C@H]1CN(C)C(=O)c1cccnc1	none
Cc1ccc(-c2nnc(N3CCCCC3)c3ccccc23)cc1S(=O)(=O)N(C)C	none
CCOC(=O)C1CCN(CCCSc2ccc(Cl)cc2)CC1	CHRM1 antagonist 28.4
CN(Cc1ccc(OC(F)F)cc1)C(=O)c1ccc(S(=O)(=O)N(C)c2ccccc2)cc1	none
COc1ccc(-c2cc(C(=O)Nc3cc(OC)cc(C(=O)Nc4cccc(C(F)(F)F)c4)c3)[nH]n2)cc1	CHRM1 antagonist 41!
COc1ccc(C(=O)/C=C2/C(=O)Nc3ccccc32)cc1	none
Cc1ccc(OC(=O)CCS(=O)(=O)c2ccc(C)cc2)cc1	CHRM1 PAM 25.3
CCOC(=O)N1CCN(C(=O)C[C@@H]2C[C@@]3(C(=O)OCC)CCCC=C3N(Cc3ccco3)C2=O)CC1	none (no result: CHRM1 PAM, M1 ag, CHRM1 antagonist)
CCOC(=O)[C@]12CCC=C1N(Cc1ccco1)C(=O)[C@H](CC(=O)NCCc1ccccc1OC)C2	none (no result: CHRM1 PAM, M1 ag, CHRM1 antagonist)
COc1cccc(CNCCc2c[nH]c3ccccc23)c1OCc1ccccc1	CHRM5 antagonist 28.6
CCOC(=O)C1CCCN(Cc2nc(C3CC3)no2)C1 (centres undefined)	none
CC(C)[C@@H]1Cc2[nH][nH]c(=O)c2[C@H](c2ccc(F)cc2)O1	none (no result: CHRM1 PAM, M1 ag, CHRM1 antagonist)
Cc1ccc(-n2ncc(C#N)c2N)cc1	none
CN(C)C(CNC(=O)c1cccc(NS(=O)(=O)c2ccc(Br)cc2)c1)c1ccco1 (centres undefined)	CHRM1 antagonist 70
Cc1cccc([C@@H]2C[C@H]3CN(Cc4cccc(Cl)c4)C(=O)[C@]34CCCN24)n1	CHRM1 antagonist 23.3
COc1cccc(NC(=O)C2(C)CCN2C(=O)C2CCCCC2)c1 (centres undefined)	none
CN1CCN(C2=Cc3ccc(Cl)cc3Sc3ccc(F)cc32)CC1	none
CCOC(=O)Cn1nc(C)n(-c2cccc(Cl)c2)c1=O	CHRM5 PAM 18.9
CNc1nc2cc([N+](=O)[O-])c([N+](=O)[O-])cc2nc1NC	CHRM1 antagonist 30, CHRM5 antagonist 30
COc1ccc(-n2nnnc2C(c2cccs2)N2CCN(C/C=C/c3ccccc3)CC2)cc1 (centres undefined)	CHRM1 antagonist 55.0, CHRM5 antagonist 46.9
CN1CCC(=O)N(CCOc2ccccc2)CC1	CHRM5 PAM 20
CN(C)CCOC1(Cc2ccc(F)cc2)CCC(C(C)(C)C)CC1 (centres undefined)	CHRM5 PAM 18.6
CN1CCN(c2ncnc3c2[nH]c2ccc(F)cc23)CC1	none
C[C@H](CO)N1C[C@H](C)[C@@H](CN(C)S(=O)(=O)c2ccc(-n3cccn3)cc2)OCc2cnnn2CCCC1=O	none
Cc1cccc(C)c1NC(=O)COC(=O)c1c2c(nc3ccccc13)/C(=C\c1ccc3c(c1)OCO3)CCC2	CHRM5 agonist 49, M1 ag 42
COc1ccccc1Cn1c(C)nc2ccccc21	none
COc1ccc(-c2cn(-c3ccc(Br)cc3)c3[n+]2CCS3)cc1	CHRM1 antagonist 44.0
CC(=O)c1ccc(-n2cc(-c3ccc(C(C)(C)C)cc3)[n+]3c2SCCC3)cc1	CHRM1 antagonist 38.7
O=C(NC(NC(=S)Nc1cccc(C(=O)O)c1)C(Cl)(Cl)Cl)OCc1ccccc1 (centres undefined)	none
CCCCc1ccc(NC(=O)CSc2nc(=O)n(CCN(CC)CC)c3c2CCC3)cc1	CHRM1 antagonist 36
Cc1ccc(C)c(OCc2cc(C(=O)NC3CCN(Cc4ccccc4)CC3)no2)c1	CHRM1 antagonist 32
COc1ccc(-c2csc(N(CCCN3CCOCC3)C(=O)c3ccco3)n2)cc1	CHRM1 antagonist 42
COCC1CCCN(Cc2nc(Cc3ccccc3)no2)C1 (centres undefined)	none
Cn1c(-c2ccc3c(c2)OCO3)cnc1NCc1cccc(O)c1	CHRM1 antagonist 29
O=S(=O)(/N=S1\CC=CCN1S(=O)(=O)c1ccccc1)c1ccccc1 (centres undefined)	CHRM5 agonist 34, M1 ag 38
COc1cc(OC)c(OC)cc1CNC(=O)c1cccc(S(=O)(=O)N2CCc3ccccc3C2)c1	CHRM1 antagonist 36
CC(C)(C)S(=O)(=O)N1C[C@H]2CC/C=C\C/C(c3ccccc3)=C\2[C@@H]1CCO	none
CC[C@@H](NS(=O)(=O)c1ccc(C)cc1)C(=O)Oc1ccc2c3c(c(=O)oc2c1)CCC3	none
O=C(NCC(c1cccs1)N1CCOCC1)c1ccccc1NS(=O)(=O)c1cccc([N+](=O)[O-])c1 (centres undefined)	none
CC(=O)Nc1ccc(C(=O)OCC(=O)NCc2ccccc2)cc1	CHRM5 antagonist 27
COc1cccc(-c2cc(C(=O)N3CCN(c4ncccn4)CC3)c3ccccc3n2)c1	CHRM1 antagonist 45
CC(=O)NC1(NC(C)=O)CCN(C)C(c2ccccc2)C1C (centres undefined)	CHRM5 agonist 26
COc1ccc(NC(=O)C(c2ccc(C(F)(F)F)cc2)n2c(=O)c(-c3cc4ccccc4[nH]3)nc3ccccc32)cc1 (centres undefined)	none (no result: CHRM1 PAM, M1 ag, CHRM1 antagonist)
COc1ccc2c(c1)C(=O)c1ccccc1CO2	none
CC1(C(=O)Nc2cccc3ccccc23)CCN1C(=O)Cc1ccccc1Cl (centres undefined)	none
COC(=O)C[C@H]1CC[C@H](NC(=O)Nc2ccccc2OC)[C@@H](CO)O1	none (no result: CHRM1 PAM, M1 ag, CHRM1 antagonist)
CCc1nc2ccc(C(=O)N3CCN(C(=O)c4ccco4)CC3)cn2c1N(C)C(=O)c1cccc(OC)c1	none
CCOc1ccc(C2C(C#N)=C(N)SC(N)=C2C#N)c(OCC)c1	M1 ag 17.8
CC(C)(C)CC(C)(C)NCC(O)COc1ccc2c(c1)CCC2 (centres undefined)	CHRM1 antagonist 49.1
CC1(C)SC(C)(C)N(C=O)C1C(=O)O (centres undefined)	none
CN(C)C(=O)COC(=O)c1cc(Cl)cc(Cl)c1N	none
CN(Cc1nccs1)C(=O)c1ccc2nc(Cc3ccccc3F)oc2c1	none
Cc1cccc(C(=O)NNC(=S)NC(=O)c2cccs2)c1	CHRM5 agonist 66, M1 ag 84
